Experiments:
Settings in all cases: stereoisomer not certain
[1] = biological target: T1, OR51I2 (Homo sapiens) (UniProt Q9H344)
T1 sequence (whole entry): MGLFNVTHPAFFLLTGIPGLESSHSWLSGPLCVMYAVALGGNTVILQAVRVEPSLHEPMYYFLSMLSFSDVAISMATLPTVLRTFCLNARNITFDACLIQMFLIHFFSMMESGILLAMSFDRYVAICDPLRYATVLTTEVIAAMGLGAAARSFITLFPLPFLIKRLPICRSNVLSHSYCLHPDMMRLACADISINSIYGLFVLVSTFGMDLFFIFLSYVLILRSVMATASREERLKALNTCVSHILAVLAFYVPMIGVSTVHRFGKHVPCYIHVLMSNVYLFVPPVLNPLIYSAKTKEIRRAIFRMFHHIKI
Method in brief: (§1)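 Each entry records the cell line, G-protein, co-transfected protein and tags used. Methods varied with the source, often transient luciferase assays in mammalian cell lines. A receptor–molecule pair is called responsive (active) if the original authors judged its signal statistically different from baseline and non-responsive (inactive) otherwise.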

[2] = biological target: T2, OR51J1 (Homo sapiens) (UniProt Q9H342)
T2 sequence (whole entry): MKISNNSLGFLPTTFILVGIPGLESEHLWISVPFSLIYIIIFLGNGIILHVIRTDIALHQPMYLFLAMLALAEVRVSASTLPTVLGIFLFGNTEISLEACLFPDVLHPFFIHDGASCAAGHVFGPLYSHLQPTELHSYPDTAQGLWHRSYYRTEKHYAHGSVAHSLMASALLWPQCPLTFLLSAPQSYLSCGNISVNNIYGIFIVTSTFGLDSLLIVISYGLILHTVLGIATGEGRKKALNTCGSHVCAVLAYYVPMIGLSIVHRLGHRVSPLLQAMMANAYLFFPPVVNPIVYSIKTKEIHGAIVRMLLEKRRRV
Method in brief: as §1

[3] = biological target: T3, OR51L1 (Homo sapiens) (UniProt Q8NGJ5)
T3 sequence (whole entry): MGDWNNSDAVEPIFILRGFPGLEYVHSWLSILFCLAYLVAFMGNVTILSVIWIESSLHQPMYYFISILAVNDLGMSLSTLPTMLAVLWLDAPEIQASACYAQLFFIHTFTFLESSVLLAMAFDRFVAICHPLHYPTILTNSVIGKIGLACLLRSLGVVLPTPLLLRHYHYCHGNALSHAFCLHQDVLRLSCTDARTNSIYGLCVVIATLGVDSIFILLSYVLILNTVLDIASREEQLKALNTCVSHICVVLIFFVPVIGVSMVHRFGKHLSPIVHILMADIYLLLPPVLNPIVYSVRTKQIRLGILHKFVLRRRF
Method in brief: as §1

[4] = biological target: T4, OR51M1 (Homo sapiens) (UniProt Q9H341)
T4 sequence (whole entry): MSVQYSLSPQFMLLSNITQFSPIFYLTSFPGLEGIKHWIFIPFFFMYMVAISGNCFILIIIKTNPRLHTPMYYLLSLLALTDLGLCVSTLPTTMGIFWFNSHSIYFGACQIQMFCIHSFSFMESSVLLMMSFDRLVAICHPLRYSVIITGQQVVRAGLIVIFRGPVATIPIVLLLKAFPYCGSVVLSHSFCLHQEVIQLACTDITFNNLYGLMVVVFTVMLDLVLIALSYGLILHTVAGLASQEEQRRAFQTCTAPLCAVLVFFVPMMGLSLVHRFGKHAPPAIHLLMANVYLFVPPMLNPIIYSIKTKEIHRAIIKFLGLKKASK
Method in brief: as §1

[5] = biological target: T5, OR51Q1 (Homo sapiens) (UniProt Q8NH59)
T5 sequence (whole entry): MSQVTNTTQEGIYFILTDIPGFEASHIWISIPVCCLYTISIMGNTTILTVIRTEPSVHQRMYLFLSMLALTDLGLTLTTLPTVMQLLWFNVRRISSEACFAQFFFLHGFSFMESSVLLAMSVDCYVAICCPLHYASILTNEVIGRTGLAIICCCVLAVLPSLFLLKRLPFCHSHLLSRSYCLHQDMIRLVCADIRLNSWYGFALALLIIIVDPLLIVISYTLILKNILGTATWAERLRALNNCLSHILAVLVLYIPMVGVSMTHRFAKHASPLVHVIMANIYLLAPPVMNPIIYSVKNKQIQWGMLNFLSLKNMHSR
Method in brief: as §1

[6] = biological target: T6, OR51S1 (Homo sapiens) (UniProt Q8NGJ8)
T6 sequence (whole entry): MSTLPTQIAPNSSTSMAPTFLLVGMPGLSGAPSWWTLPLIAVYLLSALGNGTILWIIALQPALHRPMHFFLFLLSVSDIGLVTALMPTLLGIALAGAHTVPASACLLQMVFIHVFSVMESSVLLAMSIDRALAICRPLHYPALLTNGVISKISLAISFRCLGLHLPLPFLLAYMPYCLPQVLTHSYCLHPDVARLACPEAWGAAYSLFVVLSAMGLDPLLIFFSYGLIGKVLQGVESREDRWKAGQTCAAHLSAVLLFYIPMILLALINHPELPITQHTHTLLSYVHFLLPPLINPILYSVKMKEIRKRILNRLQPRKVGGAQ
Method in brief: as §1

[7] = biological target: T7, OR51T1 (Homo sapiens) (UniProt Q8NGJ9)
T7 sequence (whole entry): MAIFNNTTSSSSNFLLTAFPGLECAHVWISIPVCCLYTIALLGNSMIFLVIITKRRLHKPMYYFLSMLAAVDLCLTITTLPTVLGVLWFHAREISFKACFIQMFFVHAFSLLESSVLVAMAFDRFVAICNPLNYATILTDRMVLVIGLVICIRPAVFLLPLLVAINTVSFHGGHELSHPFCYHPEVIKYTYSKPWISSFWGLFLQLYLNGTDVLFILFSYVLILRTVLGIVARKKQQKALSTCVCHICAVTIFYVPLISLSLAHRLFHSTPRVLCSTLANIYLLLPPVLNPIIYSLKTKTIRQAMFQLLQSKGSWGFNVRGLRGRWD
Method in brief: as §1

[8] = biological target: T8, OR51V1 (Homo sapiens) (UniProt Q9H2C8)
T8 sequence (whole entry): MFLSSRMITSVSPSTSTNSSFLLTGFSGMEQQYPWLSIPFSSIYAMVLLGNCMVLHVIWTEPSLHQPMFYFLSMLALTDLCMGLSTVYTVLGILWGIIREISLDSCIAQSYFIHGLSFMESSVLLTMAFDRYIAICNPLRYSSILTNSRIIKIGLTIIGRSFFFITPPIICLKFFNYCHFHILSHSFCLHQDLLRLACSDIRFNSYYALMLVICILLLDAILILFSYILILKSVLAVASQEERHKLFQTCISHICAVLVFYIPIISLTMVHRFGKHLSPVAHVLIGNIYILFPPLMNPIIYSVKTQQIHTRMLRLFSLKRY
Method in brief: as §1

[9] = biological target: T9, OR52A1 (Homo sapiens) (UniProt Q9UKL2)
T9 sequence (whole entry): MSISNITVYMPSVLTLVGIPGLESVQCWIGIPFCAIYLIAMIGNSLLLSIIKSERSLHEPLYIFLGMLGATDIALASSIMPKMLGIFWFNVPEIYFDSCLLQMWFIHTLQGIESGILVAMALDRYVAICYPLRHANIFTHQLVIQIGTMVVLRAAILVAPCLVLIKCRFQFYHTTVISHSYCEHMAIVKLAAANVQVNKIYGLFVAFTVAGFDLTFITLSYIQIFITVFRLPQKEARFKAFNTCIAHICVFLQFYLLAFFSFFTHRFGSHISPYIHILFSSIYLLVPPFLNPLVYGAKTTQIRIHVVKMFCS
Method in brief: as §1

[10] = biological target: T10, OR52A4P (Homo sapiens) (UniProt A6NMU1)
T10 sequence (whole entry): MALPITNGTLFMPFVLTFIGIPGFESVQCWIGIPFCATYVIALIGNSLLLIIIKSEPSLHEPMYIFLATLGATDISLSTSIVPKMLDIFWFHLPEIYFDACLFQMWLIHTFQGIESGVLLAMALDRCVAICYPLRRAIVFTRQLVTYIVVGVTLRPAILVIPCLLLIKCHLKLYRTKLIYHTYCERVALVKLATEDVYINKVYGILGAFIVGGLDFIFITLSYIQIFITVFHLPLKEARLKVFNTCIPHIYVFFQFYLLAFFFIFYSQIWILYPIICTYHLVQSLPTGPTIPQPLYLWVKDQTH
Method in brief: as §1

Measured: odorant receptor agonist call

CCCCCC(S)C(C)CO (stereo not given)
inactive: all assays above

O=C(c1ccccc1)c1ccccc1
inactive: [3]

Cc1cnc(C)c(C)n1
not listed: [7] | [10]
inactive: all other assays above

CCC1OC(=O)C(O)=C1C (stereo not given)
not listed: [7] | [10]
inactive: all other assays above

CCCCCCCCCS
inactive: [3]

CCCCCCC(=O)[O-].[H+]
inactive: [3]

CC(CO)CS (stereo not given)
inactive: all assays above

c1ccccc1
inactive: [3]

CCCCCCC=CCCC=O
not listed: [10]
inactive: all other assays above

CC1CCCCCCCCCCCCC(=O)C1 (stereo not given)
inactive: all assays above

CCCCCCCCO
inactive: [3]

CCCCCCCCCO
inactive: [3]

CCC(S)C(C)CO (stereo not given)
inactive: all assays above

CCCCCC(=O)C(C)C(C)=O (stereo not given)
inactive: all assays above

CCCC(S)CCOC(C)=O (stereo not given)
not listed: [7] | [10]
inactive: all other assays above

O=C1Cc2ccccc2O1
inactive: [3]

— the M2OR odorant receptor database
